Measurements as given in ChEMBL document CHEMBL1137139, “Synthesis of potent taxoids for tumor-specific delivery using monoclonal antibodies” (Bioorg Med Chem Lett, 2004).

Columns and labels:
Format in all cases: functional, cell-based
A549 [1] = assay: Compound was tested for its cytotoxicity by inhibiting the growth of A-549 cell line after 72 h; conditions: Homo sapiens, A549, 72 h
MCF7 = assay: Compound was tested for its cytotoxicity by inhibiting the growth of MCF-7 cell line after 72 h; conditions: Homo sapiens, MCF7, 72 h
A-431 = assay: Cytotoxic effect on A431 cell proliferation after 72 hr; conditions: Homo sapiens, A-431, 72 h
Procedure, shortened: (§1)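 Human cancer cell lines were exposed to the compound continuously for 72 h, and growth inhibition was measured. IC50 was taken as the concentration that inhibits 50% of cell-line growth.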

A549 [2] = assay: Concentration of compound that inhibits 50% of growth of Compound was tested for its cytotoxicity by inhibiting the growth of; conditions: Homo sapiens
A549 [3] = assay: Concentration of compound that Compound was tested for its cytotoxicity by inhibiting the growth of A-549 cell line after 72 h; conditions: Homo sapiens, A549, 72 h; procedure, shortened: as §1

Row | SMILES | IC50 (A549 [1]) [pM] | IC50 (MCF7) [pM] | IC50 (A-431) [pM] | IC50 (A549 [2]) [pM] | IC50 (A549 [3]) [pM]
1 | COc1ccc(OC)c(C(=O)O[C@H]2[C@@H]3[C@]4(OC(C)=O)CO[C@@H]4C[C@H](O)[C@@]3(C)C(=O)[C@H](OC(C)=O)C3=C(C)[C@@H](OC(=O)[C@H](O)[C@H](C=C(C)C)NC(=O)OC(C)(C)C)C[C@]2(O)C3(C)C)c1 | 30 | 30 | – | – | –
2 | CSSc1cccc(C(=O)O[C@H]2[C@@H]3[C@]4(OC(C)=O)CO[C@@H]4C[C@H](O)[C@@]3(C)C(=O)[C@H](OC(C)=O)C3=C(C)[C@@H](OC(=O)[C@H](O)[C@H](C=C(C)C)NC(=O)OC(C)(C)C)C[C@]2(O)C3(C)C)c1 | > 3000 | – | > 3000 | – | –
3 | CC(=O)O[C@H]1C(=O)[C@@]2(C)[C@H]([C@H](OC(=O)c3cccc(Cl)c3)[C@]3(O)C[C@H](OC(=O)[C@H](O)[C@H](C=C(C)C)NC(=O)OC(C)(C)C)C(C)=C1C3(C)C)[C@]1(OC(C)=O)CO[C@@H]1C[C@@H]2O | 30 | 20 | – | – | –
4 | CC(=O)O[C@H]1C(=O)[C@@]2(C)[C@H]([C@H](OC(=O)c3cc(F)cc(F)c3)[C@]3(O)C[C@H](OC(=O)[C@H](O)[C@H](C=C(C)C)NC(=O)OC(C)(C)C)C(C)=C1C3(C)C)[C@]1(OC(C)=O)CO[C@@H]1C[C@@H]2O | – | 40 | – | 100 | –
5 | CSSCCC(=O)O[C@H]1C(=O)[C@@]2(C)[C@H]([C@H](OC(=O)c3cccc(Cl)c3)[C@]3(O)C[C@H](OC(=O)[C@H](O)[C@H](C=C(C)C)NC(=O)OC(C)(C)C)C(C)=C1C3(C)C)[C@]1(OC(C)=O)CO[C@@H]1C[C@@H]2O | – | 80 | – | – | 290
6 | CSSCCC(=O)O[C@H]1C(=O)[C@@]2(C)[C@H]([C@H](OC(=O)c3cccc(N(C)C)c3)[C@]3(O)C[C@H](OC(=O)[C@H](O)[C@H](C=C(C)C)NC(=O)OC(C)(C)C)C(C)=C1C3(C)C)[C@]1(OC(C)=O)CO[C@@H]1C[C@@H]2O | > 3000 | 3000 | – | – | –
7 | COc1cccc(C(=O)O[C@H]2[C@@H]3[C@]4(OC(C)=O)CO[C@@H]4C[C@H](O)[C@@]3(C)C(=O)[C@H](OC(=O)CCSSC)C3=C(C)[C@@H](OC(=O)[C@H](O)[C@H](C=C(C)C)NC(=O)OC(C)(C)C)C[C@]2(O)C3(C)C)c1 | 100 | 38 | – | – | –
8 | CSSCCC(=O)O[C@H]1C(=O)[C@@]2(C)[C@H]([C@H](OC(=O)c3cc(F)cc(F)c3)[C@]3(O)C[C@H](OC(=O)[C@H](O)[C@H](C=C(C)C)NC(=O)OC(C)(C)C)C(C)=C1C3(C)C)[C@]1(OC(C)=O)CO[C@@H]1C[C@@H]2O | 360 | 150 | – | – | –
9 | CSSCCC(=O)O[C@H]1C[C@H]2OC[C@@]2(OC(C)=O)[C@H]2[C@H](OC(=O)c3ccccc3)[C@]3(O)C[C@H](OC(=O)[C@H](O)[C@H](C=C(C)C)NC(=O)OC(C)(C)C)C(C)=C([C@@H](O)C(=O)[C@]12C)C3(C)C | 200 | – | 300 | – | –
10 | COc1ccc(OC)c(C(=O)O[C@H]2[C@@H]3[C@]4(OC(C)=O)CO[C@@H]4C[C@H](O)[C@@]3(C)C(=O)[C@H](OC(=O)CCSSC)C3=C(C)[C@@H](OC(=O)[C@H](O)[C@H](C=C(C)C)NC(=O)OC(C)(C)C)C[C@]2(O)C3(C)C)c1 | 80 | 40 | – | – | –
11 | CSSCCC(=O)O[C@@H](C(=O)O[C@H]1C[C@@]2(O)[C@@H](OC(=O)c3ccccc3)[C@@H]3[C@]4(OC(C)=O)CO[C@@H]4C[C@H](O)[C@@]3(C)C(=O)[C@H](OC(C)=O)C(=C1C)C2(C)C)[C@H](C=C(C)C)NC(=O)OC(C)(C)C | 900 | – | > 3000 | – | –
12 | COc1cccc(C(=O)O[C@H]2[C@@H]3[C@]4(OC(C)=O)CO[C@@H]4C[C@H](O)[C@@]3(C)C(=O)[C@H](OC(C)=O)C3=C(C)[C@@H](OC(=O)[C@H](O)[C@H](C=C(C)C)NC(=O)OC(C)(C)C)C[C@]2(O)C3(C)C)c1 | 40 | 20 | – | – | –
13 | CCC(=O)O[C@H]1C(=O)[C@@]2(C)[C@H]([C@H](OC(=O)c3ccccc3)[C@]3(O)C[C@H](OC(=O)[C@H](O)[C@H](CC(C)C)NC(=O)CCSSC)C(C)=C1C3(C)C)[C@]1(OC(C)=O)CO[C@@H]1C[C@@H]2O | > 3000 | – | > 3000 | – | –
14 | CSSCCC(=O)N[C@@H](CC(C)C)[C@@H](O)C(=O)O[C@H]1C[C@@]2(O)[C@@H](OC(=O)c3ccccc3)[C@@H]3[C@]4(OC(C)=O)CO[C@@H]4C[C@H](O)[C@@]3(C)C(=O)[C@H](OC(=O)N3CCOCC3)C(=C1C)C2(C)C | > 3000 | – | 2800 | – | –
15 | CC(=O)O[C@H]1C(=O)[C@@]2(C)[C@H]([C@H](OC(=O)c3cccc(N(C)C)c3)[C@]3(O)C[C@H](OC(=O)[C@H](O)[C@H](C=C(C)C)NC(=O)OC(C)(C)C)C(C)=C1C3(C)C)[C@]1(OC(C)=O)CO[C@@H]1C[C@@H]2O | 1000 | 1000 | – | – | –
